The source of these data is the EternaBench riboswitch data.

The series relates to MS2 coat protein. Nature of the series: apparent Kd, MS2 coat protein; higher = weaker binding; RNA-MaP array; FMN 200 µM where present. The gist of the method:
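Designs on Illumina sequencing-chip clusters, transcribed by stalled E. coli RNA polymerase, were exposed to SNAP-549-labelled MS2 coat protein in doubling steps from 0.7 or 1.5 nM up to 3 µM, without and then with constant ligand. The buffer held 100 mM Tris-HCl pH 7.5, 80 mM KCl, 4 mM MgCl2, BSA, DTT, yeast tRNA and Tween-20. Apparent Kd values are medians of filtered per-cluster binding-curve fits to green signal normalised to red-channel RNA signal and control-cluster median Fmax.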

[1] abbreviates: designed as: OFF switch for flavin mononucleotide, no ligand.
Where [2] appears, read: ligand present: flavin mononucleotide, designed as: OFF switch for flavin mononucleotide.
Where [3] appears, read: designed as: ON switch for flavin mononucleotide, no ligand.
[4] abbreviates: ligand present: flavin mononucleotide, designed as: ON switch for flavin mononucleotide.

In the case of “CUGAGCUGAGGAUAUACAUGAGGAUCACCCAUGUUUUGUAGUUAGUGAAGAAGUAGUUGUAGAAGGCAGUUCGG”, the “apparent Kd” value runs as follows: under setting [1], 51.3 nM; under setting [2], 255 nM.
Taken in the same sequence, the figures for “GGAUAGGACAGAGGAUAUACGUGCUAGAGAUACUAGCAAAAUUUCUUCACAUGAGGAUCACCCAUGUAGAAGGCUGUCCUAUCG” were 4.55 nM and 5.6 nM.
Take “GAUUAACAUGAGGAUCACCCAUGUCGUUAUAUGGGAGGAUAUACGUGGACCGUAGUCCGCGUAGAAGGCCUAAUUG”: the “apparent Kd” value under setting [3] worked out at 311 nM and the “apparent Kd” value under setting [4] was determined as 60.3 nM.
Taken in the same sequence, the figures for “ACAAAUCCUGACAUGAGGAUCACCCAUGUUAGAUUGUUAUGUCAGGAUAUUAUCUGGCAACCAGAUGAGAAGGGACGAUUUGUG” were 722 nM and 64.7 nM.
Consider “UUUAUUUCGGCAGGAUAUACAUGUAUAUAUAUUUCUUCAUAUCUUAUUACAUGAGGAUCACCCAUGUAGAAGGGCCUUCUUCUC”, for which the “apparent Kd” value amounted to 65.6 nM under setting [1] and 80.5 nM under setting [2].
With “CAUGUCCUCACAGGAUAUGCAAUGUAUUUCAUUGCAGAAGGGUGAACACAUGAGGAUCACCCAUGUGGACAUGAUAUAUUUAAG”, the “apparent Kd” value is, setting by setting: under setting [3], 529 nM; under setting [4], 63.4 nM.
For “AAGAAGUCAGGAUAUGCAUGGCGGGACUUGCGUCGUGGCGUGCAGAAGGGACAUGAGGAUCACCCAUGUGGAGC”, the “apparent Kd” value reads like this: under setting [1], 107 nM; under setting [2], 161 nM.
Taken in the same sequence, the figures for “AAGUGUGCCUAGGAUAUGUUCGGCCAAGGUCAUACAGAAGGAGGCACAUGAGGAUCACCCAUGUAGUGUCCUAC” were 73.2 nM and 43.1 nM.
As to “GUGUAGAUAGGAUAUGCAUAGAGCUUACGAAAGUAGGCUCUACAUGAGGAUCACCCAUGUAGAAGGGUCUACAC”, the “apparent Kd” value turned out to be 27.9 nM under setting [1] and 21.2 nM under setting [2].
Regarding “GGUGCGUUUGUGAGGAUAUGCUGGUCCUUGGAUCAGCAGAAGGCACAUGAGGAUCACCCAUGUGGUGUCCGUCC”, the “apparent Kd” value under setting [1] amounted to 222 nM and the “apparent Kd” value under setting [2] is 117 nM.
For the sequence “UUACUCAUGUAAGGAUAUGCAGCCGAAACGGCUGUAGAAGGUACUAAAAUACAUGAGGAUCACCCAUGUCUUUUUAAUUUAGAC”, the “apparent Kd” value is, setting by setting: under setting [3], 103 nM; under setting [4], 74.6 nM.
Regarding “UUAAGCAAGGAGAAGGCCCAGGUGGGCCAUCACAUGAGGAUCACCCAUGUGGGAGGAUAUCCGGGCCCACGCUUAUCCGCGGGC”, the “apparent Kd” value under setting [1] is 7.6 nM and the “apparent Kd” value under setting [2] was determined as 12.6 nM.
Taken in the same sequence, the figures for “GGAAAGUGAGGAUAUGCAUAACAAAUACAAAGAGAAACAAAGCAGAAGGCACAUGAGGAUCACCCAUGUAAACA” were 24.9 nM and 25 nM.
For the sequence “CUAAAAGUCGAGGAUAUGCACCGGCUUUUUGACGCAGAAGGCGACACAUGAGGAUCACCCAUGUCGGUACGCGA”, the “apparent Kd” value under setting [1] amounted to 12.2 nM and the “apparent Kd” value under setting [2] amounted to 13 nM.
Taken in the same sequence, the figures for “GCUAAGAGUGUGAGGAUAUGCUGGUCCUUGGAUCAGCAGAAGGCACAUGAGGAUCACCCAUGUGAAAACUUAGC” were 23.3 nM and 89.6 nM.
With “GUAACAUGAGGAUCACCCAUGUAUAGAACACUCAAUAGAUCUGAGGAUAUAGUAGAAUUUACAUACUAGAAGGCAGUGGGUACA”, the “apparent Kd” value under setting [3] came to 55.2 nM and the “apparent Kd” value under setting [4] is 29.6 nM.
For “AUAAUUUUAUAAUUCUUUUUAUUCAGAAGGCAUAACAUGAGGAUCACCCAUGUAAAUUAAUGUUAUGAGGAUAUGAUUUGGUUA”, the “apparent Kd” value reads like this: under setting [1], 22.5 nM; under setting [2], 118 nM.
For “GACUGACGAGGAUAUACAUGAGGAUCACCCAUGUAAGAUCAGCGACGAUAGUCGCAAUGUAGAAGGCGUCAGUC” the same measures were 29.8 nM and 293 nM.
With “UUCAUGUGAGGAUAUGCGGCACCAGGCAAGCCUAGUGCUGAGCAGAAGGCACAUGAGGAUCACCCAUGUGCUCC”, the “apparent Kd” value by setting is: under setting [1], 29.3 nM; under setting [2], 72.2 nM.
For “CGCAAGUAUACAUGAGGAUCACCCAUGUCAGAAAGGGUAAUCAGAAGGUACAAUUAGAGAUAGAGUAAGGAUAUGAAAUUUGCG”, the “apparent Kd” value reads like this: under setting [3], 750 nM; under setting [4], 274 nM.
For “UGGUACUAGGGAGGAUAUGGGAAGAUACAUGAGGAUCACCCAUGUUUAAGAAUGCCGAGAGGCAAUUAGAAGGCCCUAGUACCU” the same measures were 983 nM and 148 nM.
For “AAAAUAGCAGGAUAUACAUGAGGAUCACCCAUGUUUAUUGGGCACUUGCUGACGUCGUGUAGAAGGGUUACGAC”, the “apparent Kd” value by setting is: under setting [1], 20.5 nM; under setting [2], 18.8 nM.
Take “CCGCAUAUGCAGGAUAUCGUAUCGGAAACGAUACGAGAAGGGUAAACAUGAGGAUCACCCAUGUUCCUUAACGG”: the “apparent Kd” value under setting [1] was 18 nM and the “apparent Kd” value under setting [2] was 16.5 nM.
For “UAUUAGUUAGGAUAUACAUGAGGAUCACCCAUGUCACGGGUCCACUUGUCCUAUGCGUGUAGAAGGAGCGACCC” the same measures were 19.5 nM and 20.8 nM.
For the sequence “AAAAAAAAAGUAGAGGAUAUCCGAGUGGUAACAUGAGGAUCACCCAUGUGAAGAAAGGAACAUGAGGAGAAGGCUACAAAAAAAAA”, the “apparent Kd” value worked out at 46.6 nM under setting [3] and 16.6 nM under setting [4].
As to “UGGUGGAAGCAGGAUAUGCUUGUUUUAUUGAUUGCAGAAGGGCUAACAUGAGGAUCACCCAUGUAAGAGGUGUU”, the “apparent Kd” value reads like this: under setting [1], 428 nM; under setting [2], 196 nM.
Taken in the same sequence, the figures for “AGUCGGAGCAGAGGAUAUACAUGAGGAUCACCCAUGUAAAUGGAAUAAGCCUGGAAACAGGCAAUGUAGAAGGCUGCUCCGACA” were 75 nM and 716 nM.
“CUGAGCUCAGGAUAUACAUGAGGAUCACCCAUGUGUUCCUGCGACGUUAGUUGCACAUGUAGAAGGGAGUUCGG”: the “apparent Kd” value by setting is: under setting [1], 272 nM; under setting [2], 57.8 nM.
Turning to “AAGCGAAAGCUAAAAUAUCUAUCAGAGGAUAUUUAUGAUACAUGAGGAUCACCCAUGUAGCGCUGGGAGAAGGCUGAUAGAUAA”, the “apparent Kd” value was found to be 6.44 nM under setting [3] and 4.98 nM under setting [4].
On to “AUGUACCUAGGAUAUACAUGAGGAUCACCCAUGUAGCUUCACGUGGUAGGAUCCUUUGGUAGAAGGAGGAUCUU”, for which the “apparent Kd” value came out at 37.3 nM under setting [1] and 68.2 nM under setting [2].
Taken in the same sequence, the figures for “CUUCAAGAUGUGAGGAUAUCGCCGAUGAGGAUAGUUGAGAAGGUACAUGAGGAUCACCCAUGUAGGCUGGGUUU” were 31.9 nM and 42.1 nM.
Taken in the same sequence, the figures for “UUGGGACAUGAGGAUCACCCAUGUCAGGAUAUCCCGGCCCGCCCGUGAGGGCGGGCCGGGAGAAGGGACCUUUG” were 41 nM and 42.9 nM.
Take “ACCAUUUACUAAUCCUCUAUACAUGAGGAUCACCCAUGUUAUGAGGAUAUCAUCGUUCGCCGCGUUGAGAAGGCAUAGCAUUCG”: the “apparent Kd” value is, setting by setting: under setting [1], 16.3 nM; under setting [2], 25.9 nM.
In the case of “UGUCGGAGCAGAGGAUAUUACAUGAGGAUCACCCAUGUAUGAACCAAUAGCCGGAAACAGCAAUGUAAGAAGGCUGCUCCGACA”, the “apparent Kd” value runs as follows: under setting [1], 4.64 nM; under setting [2], 6.88 nM.
In the case of “GGUACUCAAAGAGUACCAAUACGAACAUGAGGAUCACCCAUGUAGGAUAUGCUACUCAAAGAGUAGCAGAAGGACAUGUGCUUA”, the “apparent Kd” value reads like this: under setting [1], 25.9 nM; under setting [2], 135 nM.
Take “CAUGAUCAUGUAGGAUAUAUACUGGAAUACAGUAUAGAAGGACAUGAGGAUCACCCAUGUUAUGUGCCUCCAAGUGAGAUCAUG”: the “apparent Kd” value under setting [1] was 20.1 nM and the “apparent Kd” value under setting [2] was 28.3 nM.
For “GUUGUUUCUGAGGAUAUUAUUUUAUUCGAUUGAUAAGAAGGCAGUACAUGAGGAUCACCCAUGUGGGUAGUUUG” the same measures were 94.2 nM and 172 nM.
For “GUGAGGUCAGGAUAUGCAUGGCGGGACUUGCGUCGUGGCGUGGAGAAGGGACAUGAGGAUCACCCAUGUGGAGG” the same measures were 115 nM and 95 nM.
As for “CCAUGGCUGUAAGGAUAUGUCUGACAAAGUCAGACAGAAGGUACAUGAGGAUCACCCAUGUGAAGAAAACCACAUUUGCCAUGG”, the “apparent Kd” value under setting [1] was found to be 6.68 nM and the “apparent Kd” value under setting [2] is 8.41 nM.
Taken in the same sequence, the figures for “AGCCUUAGAGGAUAUACAUGAUCCUCCAUCGCGAAAGGGCUACAUGAGGAUCACCCAUGUAGAAGGCUGAGGGA” were 20.1 nM and 33.6 nM.
Consider “CUUUUGUGAGGAUAUCAGUAGUUAAAUAAUAAAAUUACUACUGAGAAGGCACAUGAGGAUCACCCAUGUUCCUC”, for which the “apparent Kd” value worked out at 36.4 nM under setting [1] and 201 nM under setting [2].
Taken in the same sequence, the figures for “AAUAUGAGCUGGUUUAAAACCUAAACAUGAGGAUCACCCAUGUAGGAUAUCAGCACGAUAAGUGCUGAGAAGGACAUCCAGCUC” were 15 nM and 14.7 nM.
Regarding “UAAAAACAUGAGGAUCACCCAUGUGAAAAUAUGGGAGGAUAUACAAAGACGAGAGUCAAAGUAGAAGGCCUAAAAU”, the “apparent Kd” value is, setting by setting: under setting [3], 73.5 nM; under setting [4], 24.5 nM.
As to “CAGGUAGCUAGAGGAUAUACACGUCUGGAUAAACCAGACGAAUAAACCACAUGAGGAUCACCCAUGUAGAAGGCUAGCUGCCUG”, the “apparent Kd” value was 15.2 nM under setting [1] and 22.7 nM under setting [2].
Taken in the same sequence, the figures for “GCCAAGCUAGGAUAUACCCAGGGUUUGUUCUCUAACAACACACAUGAGGAUCACCCAUGUAGAAGGAGCCGGGA” were 38.3 nM and 81 nM.
As to “GGACAUGUACAGAAGGGCAAUUUAUUUAUUGAUUAUUUAGUUCUGUAUUGCAGGAUAUGUAAAACAUGAGGAUCACCCAUGUCC”, the “apparent Kd” value was determined as 73.5 nM under setting [3] and 56.4 nM under setting [4].
With “AGCGGCGCAGACCACCGCAAAACCAGAAGGACAUGAGGAUCACCCAUGUAACAAAACAGGGCAAUGUAGGAUAUGGCAAACCCA”, the “apparent Kd” value by setting is: under setting [1], 11.1 nM; under setting [2], 12.6 nM.
On to “ACGGUGGUCACAGGAUAUCCAGCCCGCGUGCCUGGAGAAGGGUGACUCAGAACCACAUGAGGAUCACCCAUGUGCCUUGCCGUA”, for which the “apparent Kd” value was determined as 140 nM under setting [3] and 33.4 nM under setting [4].
